Data taken from publication PMC7280087 (Drug Design, Development and Therapy, 2020).

How the values were obtained:
[1] = format: in vivo, Sprague-Dawley rats; details: single-dose group (voriconazole 30 mg/kg); vonoprazan 10 mg/kg oral; rats
[2] = target: vonoprazan metabolism in rat liver microsomes; experiment: Inhibition of vonoprazan metabolism by voriconazole in rat liver microsomes; format: in vitro ADME; details: RLM; for mode of inhibition of vonoprazan metabolism: Lineweaver–Burk plot, Ki ≠ αKi
Summary of the method: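 Rat liver microsomes were prepared in-house and used at 0.44 mg/mL, with 1 mM NADPH in 100 mM potassium phosphate (pH 7.4) in a 200 µL volume. Test inhibitor was at 0, 1.5, 3, 6 and 12 μM and substrate at 5, 10, 20 and 40 μM. Incubation ran 50 min at 37°C, was stopped by −80°C cooling, then acetonitrile plus IS was added. Substrate was quantified by LC-MS/MS, with Lineweaver–Burk and secondary plots giving Ki and αKi.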

[3] = 0-12 μM voriconazole, 5-40 μM vonoprazan, Lineweaver–Burk secondary plot

SMILES	decrease of CLz/F compared with the control group [1]	Ki [2, 3]	αKi [2, 3]	mode of inhibition of vonoprazan metabolism [2]	mode of inhibition of vonoprazan metabolism ([2]; listed as voriconazole)
CNCc1cc(-c2ccccc2F)n(S(=O)(=O)c2cccnc2)c1 [Vonoprazan, vonoprazan]	2.7 fold	–	–	–	–
C[C@@H](c1ncncc1F)[C@](O)(Cn1cncn1)c1ccc(F)cc1F [Voriconazole, voriconazole]	–	2690 nM	5.32 µM	mixed inhibition	mixed type
